The results in this text go back to ChEMBL document CHEMBL2157928, “Diarylheptanoid glycosides from Tacca plantaginea and their effects on NF-κB activation and PPAR transcriptional activity” (Bioorg Med Chem Lett, 2012).

Molecules are shown by their SMILES. pEC50, pIC50: −log10 of the molar value.

The target of one series is T1, Peroxisome proliferator-activated receptor alpha (Homo sapiens) (UniProt Q07869).
T1 sequence (whole entry): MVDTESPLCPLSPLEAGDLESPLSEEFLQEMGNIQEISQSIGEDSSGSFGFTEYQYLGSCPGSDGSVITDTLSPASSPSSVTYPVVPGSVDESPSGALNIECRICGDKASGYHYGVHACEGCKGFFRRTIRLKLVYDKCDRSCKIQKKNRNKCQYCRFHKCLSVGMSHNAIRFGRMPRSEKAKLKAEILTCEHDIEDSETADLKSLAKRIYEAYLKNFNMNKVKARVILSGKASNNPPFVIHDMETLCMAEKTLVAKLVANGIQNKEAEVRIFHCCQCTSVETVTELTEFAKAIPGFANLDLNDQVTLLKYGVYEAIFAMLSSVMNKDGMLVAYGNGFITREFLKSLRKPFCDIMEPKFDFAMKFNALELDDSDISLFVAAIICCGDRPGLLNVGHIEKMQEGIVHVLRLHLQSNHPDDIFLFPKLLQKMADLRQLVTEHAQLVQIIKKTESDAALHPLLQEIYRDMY
The experiment in a line: Transactivation of GAL4-fused PPARalpha ligand binding domain transfected in human HepG2 cells at 10 uM after 20 hrs by luciferase reporter gene assay relative to control. Type of series: cell-based.
Details: not given
In a few lines:
(§1)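 PPARα transactivation was measured by luciferase reporter in HepG2 cells. Activity was compared with a vehicle group, and ciprofibrate (1 µM) was the positive control.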
For orientation: In a reporter assay the amount or activity of a reporter protein is the signal.
`OC[C@H]1O[C@@H](O[C@H](CCc2ccc(O)c(O)c2)C[C@H](O)CCc2ccc(O)c(O)c2)[C@H](O)[C@@H](O)[C@@H]1O` displayed a fold change (FC) of 1.3.

Regarding `O=C(CCCCc1ccc(O[C@@H]2O[C@H](CO)[C@@H](O)[C@H](O)[C@H]2O)c(O)c1)CCc1ccc(O[C@@H]2O[C@H](CO)[C@@H](O)[C@H](O)[C@H]2O)c(O)c1` [PLANTAGINEOSIDE A], the fold change (FC) turned out to be 1.4.

For the next series, the system named is HepG2. The experiment in a line: Cytotoxicity against human HepG2 cells assessed as cell viability at 10 uM after 24 hrs by MTS assay. Type of series: cell-based. The conditions noted are these: hepg2, 24 h. On the technique in general: Tetrazolium assays rely on reduction of a dye to a coloured formazan, in cell work by metabolically active cells.
As for `OC[C@H]1O[C@@H](O[C@H](CCc2ccc(O)c(O)c2)C[C@H](O)CCc2ccc(O)c(O)c2)[C@H](O)[C@@H](O)[C@@H]1O`, the Activity entry is reported as “Non-toxic”.

For `O=C(CCCCc1ccc(O[C@@H]2O[C@H](CO)[C@@H](O)[C@H](O)[C@H]2O)c(O)c1)CCc1ccc(O[C@@H]2O[C@H](CO)[C@@H](O)[C@H](O)[C@H]2O)c(O)c1` [PLANTAGINEOSIDE A], the Activity entry was “Non-toxic”.

In a further series the target is T2, Peroxisome proliferator-activated receptor gamma (Homo sapiens, UniProt P37231).
T2 sequence (P37231 whole entry): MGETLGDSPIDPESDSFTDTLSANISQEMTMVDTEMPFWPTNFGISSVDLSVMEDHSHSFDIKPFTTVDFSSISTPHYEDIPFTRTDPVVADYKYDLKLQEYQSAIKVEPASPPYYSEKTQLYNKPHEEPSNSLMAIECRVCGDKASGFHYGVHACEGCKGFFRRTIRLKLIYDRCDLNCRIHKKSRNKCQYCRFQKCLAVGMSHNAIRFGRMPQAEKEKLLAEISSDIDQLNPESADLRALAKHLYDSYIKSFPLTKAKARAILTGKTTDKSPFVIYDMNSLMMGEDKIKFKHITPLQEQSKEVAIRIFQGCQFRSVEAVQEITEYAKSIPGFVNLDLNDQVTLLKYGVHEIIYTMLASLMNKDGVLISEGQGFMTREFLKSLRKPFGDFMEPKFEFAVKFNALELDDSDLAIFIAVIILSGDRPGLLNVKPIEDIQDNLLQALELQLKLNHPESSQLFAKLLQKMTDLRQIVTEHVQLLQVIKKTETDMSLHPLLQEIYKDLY
The experiment in a line: Transactivation of GAL4-fused PPARgamma ligand binding domain transfected in human HepG2 cells after 20 hrs by luciferase reporter gene assay. Type of series: cell-based.
Details: not given
As a reminder, the pEC50 is the negative decadic logarithm of the EC50, by convention in mol/L. A lower pEC50 goes with a large EC50. As for `OC[C@H]1O[C@@H](O[C@H](CCc2ccc(O)c(O)c2)C[C@H](O)CCc2ccc(O)c(O)c2)[C@H](O)[C@@H](O)[C@@H]1O`, the negative logarithm of the EC50 (pEC50) was < 4.30.

`O=C(CCCCc1ccc(O[C@@H]2O[C@H](CO)[C@@H](O)[C@H](O)[C@H]2O)c(O)c1)CCc1ccc(O[C@@H]2O[C@H](CO)[C@@H](O)[C@H](O)[C@H]2O)c(O)c1` [PLANTAGINEOSIDE A]: the pEC50 is < 4.30.

The next series addresses T3, Peroxisome proliferator-activated receptor alpha (Homo sapiens, UniProt Q07869).
T3 sequence (Q07869 whole entry): T1 sequence (whole entry)
The experiment in a line: Transactivation of GAL4-fused PPARalpha ligand binding domain transfected in human HepG2 cells after 20 hrs by luciferase reporter gene assay.
Details: not given
Type of series: cell-based. Summed up: as §1
With `OC[C@H]1O[C@@H](O[C@H](CCc2ccc(O)c(O)c2)C[C@H](O)CCc2ccc(O)c(O)c2)[C@H](O)[C@@H](O)[C@@H]1O`, the negative logarithm of the EC50 (pEC50) was < 4.30.

The compound `O=C(CCCCc1ccc(O[C@@H]2O[C@H](CO)[C@@H](O)[C@H](O)[C@H]2O)c(O)c1)CCc1ccc(O[C@@H]2O[C@H](CO)[C@@H](O)[C@H](O)[C@H]2O)c(O)c1` [PLANTAGINEOSIDE A] had a pEC50 of 4.33.

For a further series, the target named is T4, Peroxisome proliferator-activated receptor delta (Homo sapiens) (UniProt Q03181).
T4 sequence (whole entry): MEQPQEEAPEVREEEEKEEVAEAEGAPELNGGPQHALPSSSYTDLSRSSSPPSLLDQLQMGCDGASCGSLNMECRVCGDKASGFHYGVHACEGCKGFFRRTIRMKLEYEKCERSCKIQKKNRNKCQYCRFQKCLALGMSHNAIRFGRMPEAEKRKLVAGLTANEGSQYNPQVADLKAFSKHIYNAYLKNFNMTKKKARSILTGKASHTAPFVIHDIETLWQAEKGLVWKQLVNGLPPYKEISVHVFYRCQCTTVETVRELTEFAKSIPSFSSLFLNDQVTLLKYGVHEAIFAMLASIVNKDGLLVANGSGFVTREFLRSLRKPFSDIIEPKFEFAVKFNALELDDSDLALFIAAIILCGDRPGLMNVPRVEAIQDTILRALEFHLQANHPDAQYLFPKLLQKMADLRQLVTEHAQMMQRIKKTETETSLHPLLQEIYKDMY
The experiment in a line: (§2) Transactivation of GAL4-fused PPARbeta (delta) ligand binding domain transfected in human HepG2 cells after 20 hrs by luciferase reporter gene assay. Type of series: cell-based.
Details: not given
In a few lines:
(§3)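 For PPARβ(δ), luciferase transactivation was measured in HepG2 cells against a vehicle group, with L-165041 (1 µM) as positive control. EC50 came from the dose–response, given as mean ± SD (n = 3), with a cutoff of EC50 > 50 µM for inactivity.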
Regarding `OC[C@H]1O[C@@H](O[C@H](CCc2ccc(O)c(O)c2)C[C@H](O)CCc2ccc(O)c(O)c2)[C@H](O)[C@@H](O)[C@@H]1O`, the Activity result is “Dose-dependent effect”.

As to `O=C(CCCCc1ccc(O[C@@H]2O[C@H](CO)[C@@H](O)[C@H](O)[C@H]2O)c(O)c1)CCc1ccc(O[C@@H]2O[C@H](CO)[C@@H](O)[C@H](O)[C@H]2O)c(O)c1` [PLANTAGINEOSIDE A], the Activity entry was “Dose-dependent effect”.

The next series deals with T5, Peroxisome proliferator-activated receptor delta (Homo sapiens, UniProt Q03181).
T5 sequence (Q03181 whole entry): T4 sequence (whole entry)
Described as §2. Type of series: cell-based.
Details: not given
Summed up:
as §3
Take `OC[C@H]1O[C@@H](O[C@H](CCc2ccc(O)c(O)c2)C[C@H](O)CCc2ccc(O)c(O)c2)[C@H](O)[C@@H](O)[C@@H]1O`: the pEC50 was 4.64.

With `O=C(CCCCc1ccc(O[C@@H]2O[C@H](CO)[C@@H](O)[C@H](O)[C@H]2O)c(O)c1)CCc1ccc(O[C@@H]2O[C@H](CO)[C@@H](O)[C@H](O)[C@H]2O)c(O)c1` [PLANTAGINEOSIDE A], the pEC50 was 4.96.

For another series, the target named is T6, Peroxisome proliferator-activated receptor (Homo sapiens, UniProt P37231+Q07869+Q03181).
T6 sequence (P37231 whole entry): T2 sequence (P37231 whole entry)
T6 sequence (Q07869 whole entry): T1 sequence (whole entry)
T6 sequence (Q03181 whole entry): T4 sequence (whole entry)
The experiment in a line: (§4) Transactivation of PPAR transfected in human HepG2 cells after 20 hrs by luciferase reporter gene assay. Type of series: cell-based.
Details: not given
A word on the EC50: it is the concentration at which the effect is half-maximal. High values mean a less potent agent, low ones a more potent agent. The compound `OC[C@H]1O[C@@H](O[C@H](CCc2ccc(O)c(O)c2)C[C@H](O)CCc2ccc(O)c(O)c2)[C@H](O)[C@@H](O)[C@@H]1O` yielded a 50% effective concentration (EC50) of 9.9 µM.

On to `O=C(CCCCc1ccc(O[C@@H]2O[C@H](CO)[C@@H](O)[C@H](O)[C@H]2O)c(O)c1)CCc1ccc(O[C@@H]2O[C@H](CO)[C@@H](O)[C@H](O)[C@H]2O)c(O)c1` [PLANTAGINEOSIDE A], for which the concentration giving a half-maximal response (EC50) is 7 µM.

The next series concerns the target Peroxisome proliferator-activated receptor (Homo sapiens) (UniProt P37231+Q07869+Q03181). The description is as §4. Type of series: cell-based.
Details: not given
With `OC[C@H]1O[C@@H](O[C@H](CCc2ccc(O)c(O)c2)C[C@H](O)CCc2ccc(O)c(O)c2)[C@H](O)[C@@H](O)[C@@H]1O`, the Activity entry was “Dose-dependent effect”.

Regarding `O=C(CCCCc1ccc(O[C@@H]2O[C@H](CO)[C@@H](O)[C@H](O)[C@H]2O)c(O)c1)CCc1ccc(O[C@@H]2O[C@H](CO)[C@@H](O)[C@H](O)[C@H]2O)c(O)c1` [PLANTAGINEOSIDE A], the Activity entry was “Dose-dependent effect”.

The test system of another series is HepG2. The experiment in a line: (§5) Inhibition of NF-kappaB expressed in human HepG2 cells assessed as inhibition of TNFalpha-induced luciferase activity preincubated for 1 hr followed by TNFalpha challenge measured after 1 hr by reporter gene assay. Type of series: cell-based.
Details: not given
In a few lines: (§6)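 HepG2 cells transfected with an NF-κB-luciferase reporter were pretreated with compound at 0.1, 1 and 10 µM, then stimulated with TNF-α at 10 ng/mL. Sulfasalazine at 10 µM served as positive control. Luciferase activity was read. Data are mean ± SD (n = 3), with Dunnett's multiple comparison test, and IC50 was derived from the dose–response.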
For the compound `OC[C@H]1O[C@@H](O[C@H](CCc2ccc(O)c(O)c2)C[C@H](O)CCc2ccc(O)c(O)c2)[C@H](O)[C@@H](O)[C@@H]1O`, the inhibition entry was “Dose-dependent effect”.

Tested on in a further series: not listed separately
The description is as §5. Type of series: cell-based.
Details: not given
Summed up:
as §6
By pIC50 is commonly meant the IC50 on a negative log10 scale, so that one unit is a factor of ten. With `OC[C@H]1O[C@@H](O[C@H](CCc2ccc(O)c(O)c2)C[C@H](O)CCc2ccc(O)c(O)c2)[C@H](O)[C@@H](O)[C@@H]1O`, the pIC50 was 5.03.

With `O=C(CCCCc1ccc(O[C@@H]2O[C@H](CO)[C@@H](O)[C@H](O)[C@H]2O)c(O)c1)CCc1ccc(O[C@@H]2O[C@H](CO)[C@@H](O)[C@H](O)[C@H]2O)c(O)c1` [PLANTAGINEOSIDE A], the negative-log IC50 (pIC50) was < 5.00.
